Experimental findings from ChEMBL document CHEMBL1128673, “Conformationally constrained phosphotyrosyl mimetics designed as monomeric Src homology 2 domain inhibitors” (J Med Chem, 1995) are described below.

The structures appear in SMILES notation.

Test [1] deals with T1, Tyrosine-protein phosphatase non-receptor type 11 (Homo sapiens) (UniProt Q06124).
T1 sequence (whole entry): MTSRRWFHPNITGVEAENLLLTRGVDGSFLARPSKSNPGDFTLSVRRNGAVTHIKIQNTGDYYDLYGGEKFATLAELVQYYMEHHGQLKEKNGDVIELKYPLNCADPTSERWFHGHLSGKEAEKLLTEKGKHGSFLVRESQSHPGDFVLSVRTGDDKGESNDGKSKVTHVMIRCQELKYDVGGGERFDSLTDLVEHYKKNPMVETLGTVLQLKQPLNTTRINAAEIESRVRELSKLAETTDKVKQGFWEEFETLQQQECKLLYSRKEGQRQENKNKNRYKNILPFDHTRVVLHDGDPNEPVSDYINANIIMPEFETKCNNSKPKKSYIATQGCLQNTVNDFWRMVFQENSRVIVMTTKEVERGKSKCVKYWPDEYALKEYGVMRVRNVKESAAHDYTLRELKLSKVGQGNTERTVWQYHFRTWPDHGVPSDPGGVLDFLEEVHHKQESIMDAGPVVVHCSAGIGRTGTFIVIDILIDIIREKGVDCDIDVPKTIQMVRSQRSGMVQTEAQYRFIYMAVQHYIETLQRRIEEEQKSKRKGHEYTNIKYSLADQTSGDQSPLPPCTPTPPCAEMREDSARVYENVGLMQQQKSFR
Nature of the test: In vitro binding to SH-PTP2-N (SHP-2) SH2 domain. The procedure, abridged: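 SH-PTP2 N-terminal SH2 domain as a GST fusion (0.5–1.0 μM, Bradford) was mixed with 35 fmol (67 nCi) [125I]Bolton–Hunter IRS-1 pY1172 phosphopeptide and varying unlabelled pTyr analogue in 20 mM Tris-HCl, 250 mM NaCl, 0.1% BSA, 10 mM DTT, pH 7.4. Glutathione-agarose pull-down ran overnight at 22 °C, then 12000g for 5 min, with gamma counting of unwashed pellets.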

Test [2] is described as follows: In vitro binding to Phospholipase C-gamma SH2 domain. The method, boiled down:
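Competition binding used GST fusion of the PLCγ C-terminal SH2 domain (0.5–1.0 μM, Bradford) with 35 fmol (67 nCi) [125I]Bolton–Hunter-labelled PDGF pY1021 phosphopeptide plus varying unlabelled pTyr analogue. Buffer was 20 mM Tris-HCl, 250 mM NaCl, 0.1% BSA, 10 mM DTT, pH 7.4. Glutathione-agarose capture ran overnight at 22 °C with mixing, then 12000g for 5 min; pellet 125I was gamma-counted.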

Test [3] addresses Tyrosine-protein kinase Lck (Homo sapiens) (UniProt P06239). Briefly: In vitro binding to p56 Lck SH2 domain. The method, boiled down: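 Lck SH2 domain as a GST fusion (0.5–1.0 μM, Bradford) with 35 fmol (67 nCi) [125I]Bolton–Hunter hmT pY324 phosphopeptide and varying unlabelled pTyr analogue in 20 mM Tris-HCl, 250 mM NaCl, 0.1% BSA, 10 mM DTT, pH 7.4. Complexes were captured on glutathione-agarose overnight at 22 °C, pelleted at 12000g for 5 min, and unwashed pellets gamma-counted.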

Test [4] can be described thus: In vitro binding to p85-C SH2 domain. The method, boiled down:
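GST fusion of the p85 PI-3 kinase C-terminal SH2 domain (0.5–1.0 μM, Bradford) with 35 fmol (67 nCi) [125I]Bolton–Hunter-labelled IRS-1 pY628 phosphopeptide and varying unlabelled pTyr analogue in 20 mM Tris-HCl, 250 mM NaCl, 0.1% BSA, 10 mM DTT, pH 7.4. Glutathione-agarose capture ran overnight at 22 °C, then 12000g for 5 min; pellet 125I was gamma-counted.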

In test [5] the target is Proto-oncogene tyrosine-protein kinase Src (Homo sapiens) (UniProt P12931). Briefly: In vitro binding to Src SH2 domain.
Test [6] addresses Growth factor receptor-bound protein 2 (Homo sapiens) (UniProt P62993). Briefly: In vitro binding to Growth factor receptor bound protein 2. The method, boiled down:
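GST–Grb2 SH2 fusion (0.5–1.0 μM, Bradford-estimated) with 35 fmol (67 nCi) [125I]Bolton–Hunter-labelled Shc pY317 phosphopeptide and varying unlabelled pTyr analogue in 20 mM Tris-HCl, 250 mM NaCl, 0.1% BSA, 10 mM DTT, pH 7.4. Glutathione-agarose was added, then overnight at 22 °C with mixing. After centrifugation at 12000g for 5 min, unwashed pellet radioactivity was gamma-counted.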

Sequence of Growth factor receptor-bound protein 2 (Homo sapiens) (P62993 whole entry, looked up, the tested form may be a part): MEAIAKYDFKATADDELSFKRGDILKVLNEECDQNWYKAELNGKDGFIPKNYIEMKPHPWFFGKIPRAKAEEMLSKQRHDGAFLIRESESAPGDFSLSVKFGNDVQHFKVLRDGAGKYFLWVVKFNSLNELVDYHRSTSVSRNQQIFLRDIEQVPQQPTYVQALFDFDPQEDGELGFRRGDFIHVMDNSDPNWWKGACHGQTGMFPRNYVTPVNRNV
Sequence of Proto-oncogene tyrosine-protein kinase Src (Homo sapiens) (P12931 2-536 limits assumed): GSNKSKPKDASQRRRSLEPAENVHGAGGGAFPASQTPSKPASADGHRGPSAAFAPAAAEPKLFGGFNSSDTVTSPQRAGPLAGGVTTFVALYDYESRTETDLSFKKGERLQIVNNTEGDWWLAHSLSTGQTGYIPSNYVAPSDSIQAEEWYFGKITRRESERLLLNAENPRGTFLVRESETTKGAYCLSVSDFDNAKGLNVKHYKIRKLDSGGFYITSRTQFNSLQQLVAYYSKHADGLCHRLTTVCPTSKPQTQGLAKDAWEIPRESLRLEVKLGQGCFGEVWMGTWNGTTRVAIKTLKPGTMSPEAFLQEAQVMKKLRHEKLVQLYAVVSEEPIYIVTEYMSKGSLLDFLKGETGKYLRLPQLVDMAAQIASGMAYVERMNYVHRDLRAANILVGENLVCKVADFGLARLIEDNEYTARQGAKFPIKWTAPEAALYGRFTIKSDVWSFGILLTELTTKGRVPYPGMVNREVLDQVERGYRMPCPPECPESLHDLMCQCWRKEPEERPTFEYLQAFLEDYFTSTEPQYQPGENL
Sequence of Tyrosine-protein kinase Lck (Homo sapiens) (P06239 2-509 limits assumed): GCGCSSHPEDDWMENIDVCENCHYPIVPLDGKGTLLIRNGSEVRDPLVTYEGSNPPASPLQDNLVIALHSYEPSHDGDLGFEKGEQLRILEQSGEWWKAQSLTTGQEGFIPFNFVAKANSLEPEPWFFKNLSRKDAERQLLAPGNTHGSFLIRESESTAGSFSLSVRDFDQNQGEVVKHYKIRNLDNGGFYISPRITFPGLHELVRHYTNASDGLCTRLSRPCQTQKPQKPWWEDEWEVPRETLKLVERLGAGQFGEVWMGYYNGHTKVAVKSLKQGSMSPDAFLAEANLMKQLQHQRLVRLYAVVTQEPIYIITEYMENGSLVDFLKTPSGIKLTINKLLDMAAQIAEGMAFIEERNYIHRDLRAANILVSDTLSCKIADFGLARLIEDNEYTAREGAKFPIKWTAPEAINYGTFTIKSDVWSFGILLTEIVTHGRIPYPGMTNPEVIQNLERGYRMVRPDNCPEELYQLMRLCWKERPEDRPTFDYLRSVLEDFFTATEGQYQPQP

For `N[C@@H](Cc1ccc(OP(=O)(O)O)cc1)C(=O)O`, the ID50 is > 33000 µM in test [1]; 2300 µM in test [2]; 5000 µM in test [3]; 3500 µM in test [4]; 3500 µM in test [5]; 6200 µM in test [6].
Take `CC(=O)N[C@H](C(N)=O)[C@@H]1CCc2cc(OP(=O)(O)O)ccc21` (racemic): the ID50 is > 3000 µM in test [1]; > 3000 µM in test [2]; > 3000 µM in test [3]; 1500 µM in test [4]; > 3000 µM in test [5]; > 3000 µM in test [6].
Consider `CC(=O)N1CC2Cc3cc(OP(=O)(O)O)ccc3C(C)(C2)C1` (racemic), for which the ID50 is > 3000 µM in test [1]; > 3000 µM in test [2]; > 3000 µM in test [3]; 1300 µM in test [4]; 900 µM in test [5].
As for `CC(=O)N[C@@H](Cc1ccc(OP(=O)(O)O)cc1)C(N)=O`, the ID50 in test [1] was > 3000 µM; in test [2] it was 400 µM; in test [3] it was > 3000 µM; in test [4] it was 1500 µM; in test [5] it was 1000 µM.
`CC(=O)N[C@H](C(N)=O)[C@H]1CCc2cc(OP(=O)(O)O)ccc21` (racemic): the ID50 is > 3000 µM in test [1]; > 3000 µM in test [2]; 1500 µM in test [3]; 1500 µM in test [4]; > 3000 µM in test [5]; > 3000 µM in test [6].
Consider `CC(=O)N1CC2Cc3cc(O)ccc3C(C)(C2)C1` (racemic), for which the ID50 was > 3000 µM in test [1]; > 6000 µM in test [2]; > 6000 µM in test [3]; > 5000 µM in test [4]; > 6000 µM in test [5].
